Data on 9 compounds can be found in PMC5508980 (Molecular nutrition & food research, 2017).

Where a name gives a salt, the structure may show the parent alone.

Holding throughout (format): biochemical
Experiment [1] addresses recombinant HDAC3 (Homo sapiens, UniProt O15379). The experiment in a line: Recombinant HDAC activity assay. The settings on record: for remaining activity at 50 µM: 2 h, read-out: % HDAC activity, Class I HDACs, 3.
For experiment [2], the target named is recombinant HDAC5 (Homo sapiens, UniProt Q9UQL6). The experiment can be described thus: Recombinant HDAC activity assay. As to conditions: for remaining activity at 50 µM: 2 h, read-out: % HDAC activity, Class IIa HDACs, 5.
recombinant HDAC5, sequence (Q9UQL6 whole entry): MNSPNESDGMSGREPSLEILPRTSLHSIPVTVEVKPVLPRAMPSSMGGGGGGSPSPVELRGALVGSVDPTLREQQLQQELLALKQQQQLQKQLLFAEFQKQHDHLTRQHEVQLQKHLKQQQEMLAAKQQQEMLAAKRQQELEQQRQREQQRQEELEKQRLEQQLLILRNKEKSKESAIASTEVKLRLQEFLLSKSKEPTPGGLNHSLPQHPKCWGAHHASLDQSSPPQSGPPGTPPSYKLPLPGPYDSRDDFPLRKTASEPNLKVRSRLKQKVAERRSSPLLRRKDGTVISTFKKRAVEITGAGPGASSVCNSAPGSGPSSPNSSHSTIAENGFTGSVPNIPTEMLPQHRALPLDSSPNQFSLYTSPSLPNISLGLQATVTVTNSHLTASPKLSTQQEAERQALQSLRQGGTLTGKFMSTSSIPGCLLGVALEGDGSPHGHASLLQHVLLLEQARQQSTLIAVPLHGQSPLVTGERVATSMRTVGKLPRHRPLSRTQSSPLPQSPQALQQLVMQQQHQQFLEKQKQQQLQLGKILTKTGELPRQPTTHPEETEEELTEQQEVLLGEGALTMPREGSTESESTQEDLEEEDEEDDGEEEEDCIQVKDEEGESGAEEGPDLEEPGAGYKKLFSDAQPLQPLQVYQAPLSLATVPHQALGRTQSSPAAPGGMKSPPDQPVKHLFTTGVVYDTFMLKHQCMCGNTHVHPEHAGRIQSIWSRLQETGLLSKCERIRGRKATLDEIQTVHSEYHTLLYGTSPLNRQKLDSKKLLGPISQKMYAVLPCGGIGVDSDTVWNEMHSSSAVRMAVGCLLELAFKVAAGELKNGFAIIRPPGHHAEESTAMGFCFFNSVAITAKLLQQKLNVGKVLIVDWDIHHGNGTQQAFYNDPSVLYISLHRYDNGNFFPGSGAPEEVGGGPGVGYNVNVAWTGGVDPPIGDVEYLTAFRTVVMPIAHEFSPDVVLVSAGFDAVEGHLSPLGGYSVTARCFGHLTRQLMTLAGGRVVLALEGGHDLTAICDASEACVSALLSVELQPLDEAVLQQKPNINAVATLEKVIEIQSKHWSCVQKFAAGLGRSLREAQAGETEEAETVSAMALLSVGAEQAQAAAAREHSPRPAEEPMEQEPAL
In experiment [3] the target is T1, recombinant HDAC7 (Homo sapiens, UniProt Q8WUI4).
T1 sequence (Q8WUI4 1-952): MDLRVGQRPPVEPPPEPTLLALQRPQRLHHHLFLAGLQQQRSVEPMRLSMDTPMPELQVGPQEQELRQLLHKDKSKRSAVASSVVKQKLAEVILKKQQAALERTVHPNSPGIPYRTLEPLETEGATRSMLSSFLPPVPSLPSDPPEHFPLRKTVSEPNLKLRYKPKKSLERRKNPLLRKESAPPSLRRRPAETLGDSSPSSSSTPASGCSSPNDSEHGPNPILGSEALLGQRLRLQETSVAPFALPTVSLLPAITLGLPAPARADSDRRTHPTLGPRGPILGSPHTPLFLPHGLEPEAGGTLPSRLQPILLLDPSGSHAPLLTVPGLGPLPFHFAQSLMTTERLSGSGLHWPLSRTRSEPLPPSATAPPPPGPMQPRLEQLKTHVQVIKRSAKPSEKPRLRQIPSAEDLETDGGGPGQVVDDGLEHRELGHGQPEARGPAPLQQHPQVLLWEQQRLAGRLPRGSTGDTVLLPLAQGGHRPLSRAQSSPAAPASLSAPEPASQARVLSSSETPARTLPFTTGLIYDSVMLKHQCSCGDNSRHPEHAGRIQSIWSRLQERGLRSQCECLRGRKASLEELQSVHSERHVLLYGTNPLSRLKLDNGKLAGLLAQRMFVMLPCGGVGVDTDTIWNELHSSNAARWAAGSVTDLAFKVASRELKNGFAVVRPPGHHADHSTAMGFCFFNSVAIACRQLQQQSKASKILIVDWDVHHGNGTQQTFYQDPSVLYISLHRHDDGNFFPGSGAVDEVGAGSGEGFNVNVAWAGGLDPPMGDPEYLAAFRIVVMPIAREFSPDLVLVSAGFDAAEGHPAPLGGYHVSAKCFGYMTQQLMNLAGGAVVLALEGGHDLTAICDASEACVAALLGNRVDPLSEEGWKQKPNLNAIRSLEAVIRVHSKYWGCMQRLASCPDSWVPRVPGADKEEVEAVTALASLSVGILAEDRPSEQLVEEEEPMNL
The experiment in a line: Recombinant HDAC activity assay. The settings on record: for % HDAC activity, Class IIa HDACs, 7: recombinant protein incubated with 50 µM compound, 2 hrs.

In experiment [4] the target is recombinant HDAC9 (Homo sapiens, UniProt Q9UKV0). The experiment in a line: Recombinant HDAC activity assay. As to conditions: for remaining activity at 50 µM: 2 h, read-out: % HDAC activity, Class IIa HDACs, 9.
recombinant HDAC9, sequence (Q9UKV0 whole entry): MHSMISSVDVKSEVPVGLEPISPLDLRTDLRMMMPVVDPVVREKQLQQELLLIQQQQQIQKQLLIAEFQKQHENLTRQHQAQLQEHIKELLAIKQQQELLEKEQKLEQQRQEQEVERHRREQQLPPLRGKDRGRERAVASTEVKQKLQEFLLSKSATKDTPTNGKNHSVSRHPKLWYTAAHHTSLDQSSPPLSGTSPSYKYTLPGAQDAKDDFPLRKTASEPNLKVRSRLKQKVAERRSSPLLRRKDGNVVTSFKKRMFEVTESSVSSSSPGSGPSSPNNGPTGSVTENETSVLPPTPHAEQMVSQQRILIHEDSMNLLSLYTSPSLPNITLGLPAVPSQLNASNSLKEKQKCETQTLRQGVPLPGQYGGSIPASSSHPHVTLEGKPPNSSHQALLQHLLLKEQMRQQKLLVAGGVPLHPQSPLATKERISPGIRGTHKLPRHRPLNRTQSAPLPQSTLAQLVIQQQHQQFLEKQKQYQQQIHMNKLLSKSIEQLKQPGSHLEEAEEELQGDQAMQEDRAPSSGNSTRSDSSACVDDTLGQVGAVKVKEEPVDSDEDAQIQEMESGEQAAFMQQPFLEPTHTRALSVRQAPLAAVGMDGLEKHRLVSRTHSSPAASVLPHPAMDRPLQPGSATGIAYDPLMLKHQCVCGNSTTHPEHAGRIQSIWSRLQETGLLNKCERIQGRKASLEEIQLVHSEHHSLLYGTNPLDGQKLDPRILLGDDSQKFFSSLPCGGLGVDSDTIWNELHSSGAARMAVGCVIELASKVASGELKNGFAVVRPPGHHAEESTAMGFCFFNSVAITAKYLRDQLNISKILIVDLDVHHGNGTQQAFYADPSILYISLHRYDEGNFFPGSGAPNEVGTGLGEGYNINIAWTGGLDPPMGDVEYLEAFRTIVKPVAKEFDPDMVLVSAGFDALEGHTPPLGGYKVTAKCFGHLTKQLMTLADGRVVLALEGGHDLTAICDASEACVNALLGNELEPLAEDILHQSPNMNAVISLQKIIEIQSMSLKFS
In experiment [5] the target is recombinant HDAC1 (Homo sapiens, UniProt Q13547). The experiment can be described thus: Recombinant HDAC activity assay. The settings on record: for remaining activity at 50 µM: 2 h, read-out: % HDAC activity, Class I HDACs, 1.
recombinant HDAC1, sequence (Q13547 whole entry): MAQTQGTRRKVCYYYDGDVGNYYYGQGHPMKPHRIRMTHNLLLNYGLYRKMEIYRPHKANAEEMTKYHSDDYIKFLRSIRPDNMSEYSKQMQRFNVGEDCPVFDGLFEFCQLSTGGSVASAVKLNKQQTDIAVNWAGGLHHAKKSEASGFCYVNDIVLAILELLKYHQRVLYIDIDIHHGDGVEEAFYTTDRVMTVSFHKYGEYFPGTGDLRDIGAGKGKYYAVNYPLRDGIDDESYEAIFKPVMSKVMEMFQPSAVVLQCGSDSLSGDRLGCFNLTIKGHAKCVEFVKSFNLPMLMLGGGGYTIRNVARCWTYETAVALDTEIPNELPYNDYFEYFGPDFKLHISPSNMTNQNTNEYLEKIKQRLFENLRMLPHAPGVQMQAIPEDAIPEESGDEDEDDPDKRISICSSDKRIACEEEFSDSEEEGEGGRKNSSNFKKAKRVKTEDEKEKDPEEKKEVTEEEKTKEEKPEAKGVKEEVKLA
Experiment [6] has as its target recombinant HDAC2 (Homo sapiens, UniProt Q92769). The experiment in a line: Recombinant HDAC activity assay. The settings on record: for remaining activity at 50 µM: 2 h, read-out: % HDAC activity, Class I HDACs, 2.
Experiment [7] addresses T2, recombinant HDAC8 (Homo sapiens, UniProt Q9BY41).
T2 sequence (Q9BY41 1-377): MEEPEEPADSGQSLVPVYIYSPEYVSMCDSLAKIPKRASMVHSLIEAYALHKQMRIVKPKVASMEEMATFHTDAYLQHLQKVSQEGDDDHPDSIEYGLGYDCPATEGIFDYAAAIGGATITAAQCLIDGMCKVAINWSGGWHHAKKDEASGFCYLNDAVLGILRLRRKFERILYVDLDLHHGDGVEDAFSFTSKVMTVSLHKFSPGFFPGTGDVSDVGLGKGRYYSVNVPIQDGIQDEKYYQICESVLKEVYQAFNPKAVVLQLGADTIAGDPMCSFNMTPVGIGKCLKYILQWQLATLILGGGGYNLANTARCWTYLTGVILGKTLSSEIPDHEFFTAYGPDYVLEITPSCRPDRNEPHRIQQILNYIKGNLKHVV
The experiment in a line: Recombinant HDAC activity assay. The settings on record: for remaining activity at 50 µM: 2 h, read-out: % HDAC activity, Class I HDACs, 8.

The target of experiment [8] is T3, recombinant HDAC6 (Homo sapiens, UniProt Q9UBN7).
T3 sequence (Q9UBN7 1-1215): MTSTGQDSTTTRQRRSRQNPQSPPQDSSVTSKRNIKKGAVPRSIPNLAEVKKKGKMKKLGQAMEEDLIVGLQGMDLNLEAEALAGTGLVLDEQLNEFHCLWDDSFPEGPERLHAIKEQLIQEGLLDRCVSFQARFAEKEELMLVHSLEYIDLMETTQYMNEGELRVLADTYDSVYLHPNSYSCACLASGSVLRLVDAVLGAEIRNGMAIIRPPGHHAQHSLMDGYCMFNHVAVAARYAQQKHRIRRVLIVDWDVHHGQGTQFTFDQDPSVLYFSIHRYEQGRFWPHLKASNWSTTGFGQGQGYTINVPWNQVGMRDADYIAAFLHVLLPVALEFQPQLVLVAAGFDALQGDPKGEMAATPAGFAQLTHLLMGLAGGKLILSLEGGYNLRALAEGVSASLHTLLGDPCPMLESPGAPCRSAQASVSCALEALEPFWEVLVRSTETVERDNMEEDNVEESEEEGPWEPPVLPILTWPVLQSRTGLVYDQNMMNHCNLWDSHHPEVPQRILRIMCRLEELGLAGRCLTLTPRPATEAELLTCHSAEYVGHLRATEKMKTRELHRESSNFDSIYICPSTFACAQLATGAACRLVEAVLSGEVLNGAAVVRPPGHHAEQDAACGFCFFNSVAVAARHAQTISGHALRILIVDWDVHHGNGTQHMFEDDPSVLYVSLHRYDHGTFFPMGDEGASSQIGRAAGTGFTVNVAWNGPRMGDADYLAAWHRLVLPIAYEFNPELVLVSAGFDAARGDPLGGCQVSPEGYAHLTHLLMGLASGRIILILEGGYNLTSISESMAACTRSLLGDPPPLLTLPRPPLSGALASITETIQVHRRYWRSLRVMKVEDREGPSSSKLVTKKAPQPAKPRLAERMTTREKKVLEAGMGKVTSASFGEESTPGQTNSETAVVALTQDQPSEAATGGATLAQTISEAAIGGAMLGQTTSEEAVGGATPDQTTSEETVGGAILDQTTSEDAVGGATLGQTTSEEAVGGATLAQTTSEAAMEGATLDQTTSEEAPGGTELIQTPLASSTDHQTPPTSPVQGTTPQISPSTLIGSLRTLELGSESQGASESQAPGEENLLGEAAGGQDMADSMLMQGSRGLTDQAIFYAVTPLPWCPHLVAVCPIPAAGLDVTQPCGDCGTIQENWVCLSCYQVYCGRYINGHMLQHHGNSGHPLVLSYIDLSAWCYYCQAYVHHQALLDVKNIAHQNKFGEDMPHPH
The experiment in a line: Recombinant HDAC activity assay. As to conditions: 2 h, read-out: % HDAC activity, Class IIb HDACs, 6.

Experiment [9] has as its target T4, recombinant HDAC10 (Homo sapiens, UniProt Q969S8).
T4 sequence (Q969S8 1-669): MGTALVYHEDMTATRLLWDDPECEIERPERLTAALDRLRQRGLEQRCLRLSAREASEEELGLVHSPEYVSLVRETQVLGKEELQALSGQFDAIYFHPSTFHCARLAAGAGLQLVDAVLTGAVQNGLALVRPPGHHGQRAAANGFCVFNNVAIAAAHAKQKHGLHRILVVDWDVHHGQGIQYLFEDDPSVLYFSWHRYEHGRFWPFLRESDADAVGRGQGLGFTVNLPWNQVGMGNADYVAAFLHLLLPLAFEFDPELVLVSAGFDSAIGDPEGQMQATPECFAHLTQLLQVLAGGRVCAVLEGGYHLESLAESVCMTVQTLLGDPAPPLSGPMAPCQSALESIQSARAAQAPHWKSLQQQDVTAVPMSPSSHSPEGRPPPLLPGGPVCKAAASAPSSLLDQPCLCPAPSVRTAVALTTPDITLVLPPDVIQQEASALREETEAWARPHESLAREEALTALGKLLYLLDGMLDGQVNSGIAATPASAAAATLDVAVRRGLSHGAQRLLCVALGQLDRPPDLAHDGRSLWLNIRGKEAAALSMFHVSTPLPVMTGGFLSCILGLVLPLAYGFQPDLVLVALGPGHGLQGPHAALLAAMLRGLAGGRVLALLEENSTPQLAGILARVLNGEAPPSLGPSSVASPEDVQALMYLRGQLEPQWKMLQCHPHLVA
The experiment can be described thus: Recombinant HDAC activity assay. The settings on record: 2 h, read-out: % HDAC activity, Class IIb HDACs, 10.

The subject of experiment [10] is HDAC activity in bovine cardiac tissue. The experiment can be described thus: Natural product library screen with class-selective HDAC substrates. As to conditions: 2 hours treatment. In a few lines:
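The screen covered 131 natural compounds against bovine cardiac tissue lysate at 30 µg protein/well in PBS (pH 7.4 lysis buffer with Triton X-100 and NaCl). Test compound for 2 h, then separate class I, IIa or IIb fluorogenic acyl-lysine-AMC substrates for 2 h at 37 °C. Developer (Triton X-100, 3 µM TSA, 0.75 mg/ml trypsin) for 20 min; fluorescence read at 360/460 nm.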

Where [11] appears, read: recombinant protein incubated with 50 µM compound, 2 hrs.

recombinant HDAC2, sequence (Q92769 whole entry): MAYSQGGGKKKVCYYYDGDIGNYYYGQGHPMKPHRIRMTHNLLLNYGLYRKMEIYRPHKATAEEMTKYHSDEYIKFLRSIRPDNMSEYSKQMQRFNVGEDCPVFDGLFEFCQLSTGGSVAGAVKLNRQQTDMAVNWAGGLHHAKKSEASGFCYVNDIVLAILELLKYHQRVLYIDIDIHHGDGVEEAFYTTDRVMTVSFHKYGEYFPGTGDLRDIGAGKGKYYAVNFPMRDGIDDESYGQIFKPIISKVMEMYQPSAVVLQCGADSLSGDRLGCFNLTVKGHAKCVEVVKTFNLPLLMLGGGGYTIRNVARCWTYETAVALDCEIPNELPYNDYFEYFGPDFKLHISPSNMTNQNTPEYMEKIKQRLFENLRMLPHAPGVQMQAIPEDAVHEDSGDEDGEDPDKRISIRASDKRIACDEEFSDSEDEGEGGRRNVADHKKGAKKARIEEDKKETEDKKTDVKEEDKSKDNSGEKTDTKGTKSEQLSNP
recombinant HDAC3, sequence (O15379 whole entry): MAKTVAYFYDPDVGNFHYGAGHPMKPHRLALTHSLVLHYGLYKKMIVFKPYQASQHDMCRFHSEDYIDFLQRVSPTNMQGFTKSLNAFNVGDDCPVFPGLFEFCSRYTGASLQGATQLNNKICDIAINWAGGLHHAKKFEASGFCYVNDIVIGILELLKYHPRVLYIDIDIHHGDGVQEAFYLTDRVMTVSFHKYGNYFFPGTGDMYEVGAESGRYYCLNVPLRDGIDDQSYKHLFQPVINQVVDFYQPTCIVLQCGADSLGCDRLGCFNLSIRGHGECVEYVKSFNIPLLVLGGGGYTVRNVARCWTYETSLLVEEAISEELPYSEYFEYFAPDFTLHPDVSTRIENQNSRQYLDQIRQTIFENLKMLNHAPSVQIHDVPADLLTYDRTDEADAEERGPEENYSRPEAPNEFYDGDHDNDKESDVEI
recombinant HDAC3, sequence (Q9Y618 395-489 partner limits assumed): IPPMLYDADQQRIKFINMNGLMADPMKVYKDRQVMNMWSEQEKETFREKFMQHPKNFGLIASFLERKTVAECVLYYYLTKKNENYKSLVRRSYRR

On to `O=c1cc(-c2ccccc2)oc2cc(O)c(O)c(O)c12` [Baicalein], for which the remaining activity at 50 µM came out at 59.2% in [1], 76.6% in [2] and 66.1% in experiment [4]. The “% HDAC activity, Class IIa HDACs, 7” value in experiment [3] was “-”.

For the compound `O=C(O)[C@H]1O[C@@H](Oc2cc3oc(-c4ccccc4)cc(=O)c3c(O)c2O)[C@H](O)[C@@H](O)[C@@H]1O` [Baicalin], the remaining activity at 50 µM in experiment [5] worked out at 89%; in experiment [6], 72.9%; in experiment [1], 81.7%; in [7], 78.3%; in [2], 81.8%; in experiment [4] it was 91.5%. For the same compound, the figures for the remaining activity at 50 µM in experiment [8] and in [9] were 86.2% and 84.7%, respectively. Also, the “% HDAC activity, Class IIa HDACs, 7” value in experiment [3] is reported as “-”.

On to `COc1ccc2cc3[n+](cc2c1OC)CCc1cc2c(cc1-3)OCO2` [Berberine HCl, berberine hydrochloride], for which the remaining activity at 50 µM in experiment [5] was 50.5%; in [6], 70.3%; in experiment [1], 48.3%; in [7] it was 46.8%; in experiment [8] it was 60.9%; in experiment [9], 45%.

`O=C(O)/C=C/c1ccc(O)c(O)c1` [Caffeic acid]: the “% HDAC activity, Class IIa HDACs, 7” value in experiment [3] is on record as “-”.

On to `O=C1c2c(O)cc(O)cc2O[C@H](c2cc(O)c(O)c(O)c2)[C@H]1O` [Dihydromyricetin], for which the remaining activity at 50 µM in [5] was determined as 90%; in experiment [6], 73.9%; in experiment [1], 82.5%; in [7] it was 81.9%; in experiment [2], 73.4%; in experiment [3] (2 h, read-out: % HDAC activity, Class IIa HDACs, 7), 94%. Further, the remaining activity at 50 µM came to 92.5% in [4] and 86.3% in [9].

Consider `O=C1Nc2ccccc2/C1=C1/Nc2ccccc2C1=O` [Indirubin], for which the remaining activity at 50 µM in [5] stood at 61.5%; in [6], 58.7%; in experiment [1], 56.6%; in [7] it was 58.4%; in [8], 65.7%; in [9], 67%. The “% HDAC activity, Class IIa HDACs, 7” value in experiment [3] was “-”.

Regarding `O=c1c(O)c(-c2ccc(O)cc2)oc2cc(O)cc(O)c12` [Kaempferol], the remaining activity at 50 µM was found to be 72.8% in experiment [5]; 71.7% in [6]; 66.9% in [1]; 68.7% in experiment [7]; 73.5% in [2]; 70.6% in experiment [4]. The remaining activity at 50 µM in [9] was 71.6%. The “% HDAC activity, Class IIa HDACs, 7” value in experiment [3] was “-”.

Turning to `O.O=c1c(O)c(-c2ccc(O)cc2O)oc2cc(O)cc(O)c12` [Morin hydrate], the “% HDAC activity, Class I HDACs, 1” value in [5] (setting [11]) worked out at 62.3%. Besides, in [6] (setting [11]), the “% HDAC activity, Class I HDACs, 2” value is on record as 43.3%. The “% HDAC activity, Class I HDACs, 3” value in experiment [1] (setting [11]) came out at 56.0%. In experiment [7] (setting [11]), the “% HDAC activity, Class I HDACs, 8” value is reported as 49.3%. In experiment [2] (setting [11]), the “% HDAC activity, Class IIa HDACs, 5” value worked out at 56.7%. Also, the “% HDAC activity, Class IIa HDACs, 7” value in [3] is reported as “-”. For the same compound, in experiment [4] (setting [11]), the “% HDAC activity, Class IIa HDACs, 9” value came out at 56.1%.

As to `O=c1c(O)c(-c2cc(O)c(O)c(O)c2)oc2cc(O)cc(O)c12` [Myricetin], the remaining activity at 50 µM in [5] amounted to 68%; in experiment [1] it was 59.9%; in experiment [7], 60.2%; in experiment [2] it was 65.1%; in experiment [4], 77%; in experiment [9] it was 63.4%. Moreover, the “% HDAC activity, Class IIa HDACs, 7” value in [3] was “-”. Besides, the “catalytic HDAC activity across class I, IIa and IIb substrates, effect in words” value in experiment [10] was “pan-HDAC inhibition”.
